Experimental findings from ChEMBL document CHEMBL2407020, “Design, synthesis, and evaluation of novel VEGFR2 kinase inhibitors: discovery of [1,2,4]triazolo[1,5-a]pyridine derivatives with slow dissociation kinetics” (Bioorg Med Chem, 2013) are described below.

≈ marks a conversion by molar mass, not a printed value.

The nature of data set [1]: Metabolic stability in human liver microsomes. Format: ADME, Microsome. Conditions: read-out: Stability. The essentials:
(§1)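 Metabolic stability measured in hepatic microsomes, expressed in µL/min/mg.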

The nature of data set [2]: Kinetic solubility of the compound in 2nd fluid of Disintegration Test of the Japanese Pharmacopoeia at pH 6.8. Format: physicochemical. The conditions noted are these: read-out: Kinetic_solubility. The essentials: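 Kinetic solubility measured in JP2 (2nd fluid of Disintegration Test, Japanese Pharmacopoeia), pH 6.8.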
Data set [3] in a line: Metabolic stability in mouse liver microsomes. Format: ADME, Microsome. The conditions noted are these: read-out: Stability. The essentials:
as §1
For orientation: Liver microsomes are vesicles of endoplasmic reticulum, rich in cytochrome P450 enzymes.

For `Cc1cc(C(=O)Nc2cccc(Oc3ccc4nc(NC(=O)C5CC5)cn4n3)c2)n(C)n1`, the microsomal CLint is 6 µL/min/mg in data set [1] and 43 µL/min/mg in data set [3]. Further, in data set [2], the solubility kinetic worked out at 1.7 µg/mL (≈ 3.94 µM). As for `Cc1cc(C(=O)Nc2cccc(Oc3ccc4nc(NC(=O)C5CC5)nn4c3)c2)n(C)n1`, the solubility kinetic in data set [2] came to 1.2 µg/mL (≈ 2.78 µM). With `Cc1cc(C(=O)Nc2cc(Oc3ccc4nc(NC(=O)C5CC5)nn4c3)ccc2C)n(C)n1`, the solubility kinetic in data set [2] was 53 µg/mL (≈ 119 µM). As for `Cc1cc(NC(=O)c2cc(C)nn2C)cc(Oc2ccc3nc(NC(=O)C4CC4)nn3c2)c1`, the solubility kinetic in data set [2] worked out at 3.2 µg/mL (≈ 7.18 µM). For `Cc1cc(C(=O)Nc2cc(Oc3ccc4nc(NC(=O)C5CC5)nn4c3)ccc2F)n(C)n1`, the microsomal CLint in data set [1] was found to be 10 µL/min/mg; in data set [3], 45 µL/min/mg. Also, in data set [2], the solubility kinetic stood at 65 µg/mL (≈ 145 µM). Turning to `Cc1cc(C(=O)Nc2cccc(Oc3ccc4nc(NC(=O)C5CC5)cn4c3)c2)n(C)n1`, in data set [2], the solubility kinetic stood at 0.73 µg/mL (≈ 1.7 µM).

As for `Cc1cc(C(=O)Nc2cc(Oc3ccc4nc(NC(=O)C5CC5)cn4c3)ccc2C)n(C)n1`, the solubility kinetic in data set [2] was 2.9 µg/mL (≈ 6.52 µM). The same measure, in the same setting: the result for `Cc1cc(C(=O)Nc2cccc(Oc3ccc4nc(NC(=O)C5CC5)sc4n3)c2)n(C)n1` reads less than 0.04 µg/mL; that for `Cc1cc(C(=O)Nc2cc(Oc3ccc4nc(NC(=O)C5CC5)sc4n3)ccc2C)n(C)n1`, 4.8 µg/mL (≈ 10.4 µM); that for `Cc1cc(C(=O)Nc2ccc(C)c(Oc3ccc4nc(NC(=O)C5CC5)nn4c3)c2)n(C)n1`, 3.7 µg/mL (≈ 8.31 µM). On to `Cc1nc(C(=O)Nc2cc(Oc3ccc4nc(NC(=O)C5CC5)nn4c3)ccc2C)c(C)s1`, for which the solubility kinetic in data set [2] is 0.16 µg/mL (≈ 0.346 µM). Same read-out and setting: the result for `Cc1ccc(Oc2ccc3nc(NC(=O)C4CC4)nn3c2)cc1NC(=O)c1scc(C)c1Cl` reads 1.2 µg/mL (≈ 2.49 µM).

On to `Cc1ccc(Oc2ccc3nc(NC(=O)C4CC4)nn3c2)cc1NC(=O)c1cn(C)nc1C`, for which the microsomal CLint in data set [1] amounted to 6 µL/min/mg; in data set [3] it was 78 µL/min/mg. Moreover, the solubility kinetic in data set [2] is greater than 93 µg/mL. As to `Cc1ccc(Oc2ccc3nc(NC(=O)C4CC4)nn3c2)cc1NC(=O)c1ccnn1C`, the solubility kinetic in data set [2] is greater than 80 µg/mL. For the compound `Cc1ccc(Oc2ccc3nc(NC(=O)C4CC4)nn3c2)cc1NC(=O)CC(C)C`, in data set [2], the solubility kinetic stood at 12 µg/mL (≈ 29.4 µM).

Regarding `Cc1ccc(Oc2ccc3nc(NC(=O)C4CC4)nn3c2)cc1NC(=O)C1CCC1`, in data set [2], the solubility kinetic is greater than 78 µg/mL. Turning to `Cc1cc(C(=O)Nc2cccc(Oc3ccc4nc(NC(=O)C5CC5)sc4c3)c2)n(C)n1`, the solubility kinetic in data set [2] is 0.22 µg/mL (≈ 0.492 µM).
